Each block holds one molecule with its values, some of them ahead of it. Active and inactive are the calls of the source. The calls are words filed in the database; no cut-off is given here.
How the values were obtained:
[1] = Chemical stability of the compound assessed as compound hydrolysis at 50 uM in HEPES buffer incubated for 12 hrs at pH 7.5 at 37 degC by UV-visible spectrometry; type: physicochemical; conditions: pH 7.5, 12 h
Procedure, shortened: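 Hydrolysis followed by UV−vis spectrometry after incubation for 12 h at pH 7.5 and 37 °C.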

[2] = Chemical stability of the compound assessed as compound hydrolysis at 50 uM in Opti-Mem solution incubated for 12 hrs at pH 7.5 at 37 degC by UV-visible spectrometry; type: physicochemical; conditions: buffer, pH 7.5, 12 h
[3] = system: U2OS; test: Activation of p53 in human U2OS cells expressing EGFP assessed as increase of EGFP expression at 2.5 uM after 48 hrs relative to Nutlin-3; type: cell-based
Procedure, shortened: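 U2OS-pLV cells carrying an integrated p53-responsive EGFP reporter; compounds at 2.5 μM for 48 h. Read-out is the percentage of EGFP-positive cells, counted by high-content screening. The value is the ratio to the response with Nutlin-3, which is set as 1.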

[4] = system: U2OS; test: Cytotoxicity against human U2OS cells expressing p53 assessed as number of cells by Hoechst stain staining relative to Nutlin-3; type: functional
Procedure, shortened: (§1)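 p53+ and p53− cells treated, then Hoechst-stained; surviving cells counted. The value is the ratio of compound effect to Nutlin-3 effect, which is set as 1.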

[5] = system: U2OS; test: Cytotoxicity against human p53 deficient U2OS cells assessed as number of cells by Hoechst stain staining relative to Nutlin-3; type: functional; procedure, shortened: as §1
[6] = system: U2OS; test: Activation of p53 in human U2OS cells assessed as increase of MDM2 expression at 2.5 uM after 12 hrs by Western blotting; type: cell-based
[7] = molecular target: Cellular tumor antigen p53 (Homo sapiens) (UniProt P04637); test: Stabilization of p53 in human U2OS cells assessed as intracellular p53 level at 0.5 uM after 12 hrs by Western blotting; type: cell-based
[8] = system: U2OS; test: Activation of p53 in human U2OS cells assessed as increase of MDM2 expression at 0.5 uM after 12 hrs by Western blotting; type: cell-based

Cellular tumor antigen p53 (Homo sapiens), sequence (P04637 whole entry, looked up): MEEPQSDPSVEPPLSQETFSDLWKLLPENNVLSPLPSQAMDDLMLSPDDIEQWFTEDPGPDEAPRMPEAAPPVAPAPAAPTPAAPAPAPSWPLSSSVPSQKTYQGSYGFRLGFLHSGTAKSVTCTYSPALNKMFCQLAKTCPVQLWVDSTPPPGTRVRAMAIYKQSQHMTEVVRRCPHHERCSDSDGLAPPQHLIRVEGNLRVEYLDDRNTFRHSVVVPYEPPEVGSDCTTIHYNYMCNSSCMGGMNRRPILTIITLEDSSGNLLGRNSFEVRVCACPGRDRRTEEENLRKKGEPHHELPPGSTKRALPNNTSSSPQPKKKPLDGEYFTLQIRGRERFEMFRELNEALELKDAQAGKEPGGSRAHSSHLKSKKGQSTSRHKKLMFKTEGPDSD

Stability [1]: Unstable | Stability [2]: Unstable
SMILES: O=C1Nc2ccccc2/C1=N/c1ccc(C(=O)NCc2ccccc2)cc1

Stability [1]: Unstable | Stability [2]: Unstable
SMILES: O=C1C(=O)N(CN2CCN(c3ccccc3)CC2)c2ccccc21

SMILES: O=C(NCc1ccccc1)c1ccc(/N=C2\C(=O)N(CN3CCN(Cc4ccccc4)CC3)c3ccccc32)cc1
Ratio [3]: 4.2 | Ratio [4]: 0.1 | Ratio [5]: 0.19

SMILES: O=C(NCc1ccccc1)c1ccc(/N=C2\C(=O)N(CN3CCN(c4ccccc4F)CC3)c3ccccc32)cc1
Ratio [3]: 3.6 | Ratio [4]: 0.11 | Ratio [5]: 0.24

SMILES: CN(Cc1ccccc1)CN1C(=O)/C(=N\c2ccc(C(=O)NCc3ccccc3)cc2)c2ccccc21
Ratio [3]: 3.1 | Ratio [4]: 0.14 | Ratio [5]: 0.41

SMILES: O=C(NCc1ccccc1)c1ccc(/N=C2\C(=O)N(CN3CCC(Cc4ccccc4)CC3)c3ccccc32)cc1
Ratio [3]: 4.9 | Ratio [4]: 0.14 | Ratio [5]: 0.32

SMILES: O=C(NCc1ccccc1)c1ccc(/N=C2\C(=O)N(CN3CCN(c4ccccc4)CC3)c3ccccc32)cc1
Ratio [3]: 3.9 | Ratio [4]: 0.22 | Ratio [5]: 0.4 | Activity [6]: inactive

SMILES: C[C@H](NC(=O)c1ccc(/N=C2\C(=O)N(CN3CCN(Cc4ccccc4)CC3)c3ccccc32)cc1)c1ccccc1
Ratio [3]: 8.7 | Ratio [4]: 0.04 | Ratio [5]: 0.27

SMILES: COc1ccc(C2=N[C@@H](c3ccc(Cl)cc3)[C@@H](c3ccc(Cl)cc3)N2C(=O)N2CCNC(=O)C2)c(OC(C)C)c1
Activity [6]: inactive

Activity [7]: Active
SMILES: COc1cccc2c1C(=O)c1c(O)c3c(c(O)c1C2=O)C[C@@](O)(C(=O)CO)C[C@@H]3O[C@H]1C[C@H](N)[C@H](O)[C@H](C)O1
Activity [8]: inactive

Source: ChEMBL document CHEMBL3621156, “Discovery of Novel Isatin-Based p53 Inducers” (ACS Med Chem Lett, 2015)
